Experiments:
U-87 MG [1] = assay: Induction of autophagy in human U-87 MG cells assessed as decrease in LC3I expression at 0.05 to 1 uM incubated for 48 hrs by Western blot analysis; assay type: functional, cell-based; settings: U-87MG ATCC
In short: (§1)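 U-87 MG cells cultured two days, then exposed 48 h to increasing doses. Lysed in RIPA with protease inhibitors; 5 µg protein run on 4-20% SDS gels and transferred to PVDF. Probed for phospho/total AKT, S6, S6K, P62 and LC3, detected by ECL. Band intensities normalized to β-actin.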

U-87 MG [2] = assay: Induction of autophagy in human U-87 MG cells assessed as increase in LC3II expression at 0.05 to 1 uM incubated for 48 hrs by Western blot analysis; assay type: functional, cell-based; settings: U-87MG ATCC; in short: as §1
U-87 MG [3] = assay: Antiproliferative activity against human U-87 MG cells assessed as inhibition of cell proliferation incubated for 72 hrs by CellTiter-Glo luminescent assay; assay type: functional, cell-based, U-87MG ATCC
In short: (§2)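 A549 in RPMI 1640 and U-87MG in DMEM, each with 10% FCS and 1% glutamine, at 37 °C and 5% CO₂. Cells seeded at 3000/well, dosed the next day, treated 72 h. Viability read by CellTiter-Glo luminescence with DMSO-treated cells set to 100%. IC50 taken from survival curves over three independent experiments.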

A549 = assay: Antiproliferative activity against human A549 cells assessed as inhibition of cell proliferation incubated for 72 hrs by CellTiter-Glo luminescent assay; assay type: functional, cell-based; settings: A549, 72 h; in short: as §2
[4] = Permeability across blood brain barrier in Swiss mouse assessed as brain to plasma ratio of (2R,4aR,9aR)-7-((E)-2-(5-hydroxy-2,2-dimethylchroman-7-yl)vinyl)-1,1,4a-trimethyl-2,3,4,4a,9,9a-hexahydro-1H-xanthene-2,5-diol metabolite at 15 mg/kg, ip and measured after 1.5 hrs by LC-MS/MS analysis; assay type: ADME, organism-based
In short: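 Nine male Swiss mice given 15 mg/kg prodrug i.p. (4 mg/mL in cyclodextrin vehicle). Blood taken from three mice at each of 0.25, 0.75 and 1.5 h; animals then saline-perfused transcardially under isoflurane. Plasma and brain homogenate (1:1 water) acetonitrile-precipitated and analyzed by LC-MS/MS.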

U-87 MG [5] = assay: Induction of autophagy in human U-87 MG cells assessed as decrease in P62 expression at 0.05 to 1 uM incubated for 48 hrs by Western blot analysis; assay type: functional, cell-based; settings: U-87MG ATCC; in short: as §1
[6] = Toxicity in immunodeficient nude mouse model xenografted with high alert medicated patient derived human GBM1 cells assessed as body weight change at 50 mg/kg,ip QD for 27 days cotreatment with Temozolomide at 42 mg/kg,po QD for 5 days; assay type: organism-based; settings: in vivo, 648 h, time 27 day
In short: (§3)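 Female athymic nude mice bearing subcutaneous GBM1-HAM PDX fragments (20 mm³); treatment began day 11 post-implant at tumour volumes 75-196 mm³, 10 per group. Compound i.p. daily in cyclodextrin vehicle (17 days alone, 27 days in combination); temozolomide 42 mg/kg p.o. daily for 5 days in PBS/glucose/Tween 80. Calliper volumes three times weekly; body weight and clinical signs monitored.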

[7] = Toxicity in immunodeficient nude mouse model xenografted with high alert medicated patient derived human GBM1 cells assessed as clinical symptoms at 50 mg/kg,ip QD for 27 days cotreatment with Temozolomide at 42 mg/kg,po QD for 5 days; assay type: organism-based; settings: in vivo, 648 h, time 27 day; in short: as §3
[8] = Toxicity in immunodeficient nude mouse model xenografted with high alert medicated patient derived human GBM1 cells assessed as clinical symptoms at 50 mg/kg,ip QD for 17 days; assay type: organism-based; settings: in vivo, 408 h, time 17 day; in short: as §3

**Q.** What does the source list for `CC1(C)CCc2c(O)cc(/C=C/c3cc(O)c4c(c3)C[C@@H]3C(C)(C)[C@H](OC=O)CC[C@@]3(C)O4)cc2O1`?
**A.** Activity (U-87 MG [1]): Dose-Dependent Effect; Activity (U-87 MG [2]): Dose-Dependent Effect; IC50 (U-87 MG [3]): 0.0124 µM; IC50 (A549): 0.733 µM; BPR [4]: 1.74; Activity (U-87 MG [5]): Dose-Dependent Effect; Activity [6]: Non-Toxic; Activity [7]: Non-Toxic; Activity [8]: Non-Toxic

Source: ChEMBL document CHEMBL5370602, “Structure-Based Design of a Lead Compound Derived from Natural Schweinfurthins with Antitumor Properties That Target Oxysterol-Binding Protein” (J Med Chem, 2023)
